According to ChEMBL document CHEMBL1132334, “Discovery of 1,6-naphthyridines as a novel class of potent and selective human cytomegalovirus inhibitors” (J Med Chem, 1999):
Converted amounts (≈) assume the structure as drawn.

Columns and labels:
Hs68 [1] = assay: Cytotoxicity in the human fibroblast Hs 68 cell line; type: functional
Method in brief: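 Hs68 fibroblasts plated at 1000 cells/well and incubated overnight. Medium then replaced with compound, six serial 2-fold dilutions (3.2-100 µg/mL) in triplicate, for 72 h. Proliferation read by [³H]thymidine uptake with scintillation counting and expressed as percent of untreated control; CC50 is the concentration giving 50% inhibition.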

Human betaherpesvirus 5 = assay: Anti-HCMV activity in the human fibroblast Hs 68 cell line; type: functional, organism-based; settings: Human betaherpesvirus 5, Hs68
Method in brief: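 Hs68 human fibroblasts infected with HCMV strain AD169 at MOI 0.001, with or without compound, incubated 7 days. Plaques then counted under the microscope. Mean of duplicate values, experiments done at least twice.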

Hs68 [2] = assay: Cytotoxicity in the Hs 68 cell line; type: functional; settings: Homo sapiens

Question: Which CC50 (Hs68 [1]) does the source give for O=C(NCCc1ccccc1)c1ccc2cnccc2n1 here?
Answer: 5 µg/mL (≈ 18 µM)

Question: And the IC50 (Human betaherpesvirus 5)?
Answer: 0.78 µg/mL (≈ 2.81 µM)

Question: For CC(C)Oc1cccc(CNC(=O)c2ccc3cnccc3n2)c1, which CC50 (Hs68 [1]) is on record?
Answer: 8.4 µg/mL (≈ 26.1 µM)

Question: And the IC50 (Human betaherpesvirus 5)?
Answer: 3.6 µg/mL (≈ 11.2 µM)

Question: Which results are given for CC(C)Oc1ccccc1CNC(=O)c1ccc2cncc(Br)c2n1?
Answer: CC50 (Hs68 [1]): 9 µg/mL (≈ 22.5 µM); IC50 (Human betaherpesvirus 5): 0.15 µg/mL (≈ 0.375 µM)

Question: With O=C(NCc1ccccc1)c1ccc2cnccc2n1 as the compound, how does the CC50 (Hs68 [1]) read?
Answer: 71 µg/mL (≈ 270 µM)

Question: What about the IC50 (Human betaherpesvirus 5) of the same compound?
Answer: 1 µg/mL (≈ 3.8 µM)

Question: Which CC50 (Hs68 [1]) does the source give for O=C(NCc1ccc(Br)cc1)c1ccc2cnccc2n1 here?
Answer: 10 µg/mL (≈ 29.2 µM)

Question: What about the IC50 (Human betaherpesvirus 5) of the same compound?
Answer: > 10 µg/mL

Question: Which results are given for C=Cc1cncc2ccc(C(=O)NCc3ccccc3OC(C)C)nc12?
Answer: CC50 (Hs68 [1]): 17 µg/mL (≈ 48.9 µM); IC50 (Human betaherpesvirus 5): 0.003 µg/mL (≈ 0.00864 µM)

Question: How did the CC50 (Hs68 [1]) turn out when CC(C)Oc1ccccc1CNC(=O)c1ccc2cnccc2n1 was run?
Answer: 2.5 µg/mL (≈ 7.78 µM)

Question: And the IC50 (Human betaherpesvirus 5)?
Answer: 0.005 µg/mL (≈ 0.0156 µM)

Question: How did the CC50 (Hs68 [2]) turn out when Nc1nc2c(ncn2COC(CO)CO)c(=O)[nH]1 [GANCICLOVIR] was run?
Answer: 12.5 µg/mL (≈ 49 µM)

Question: And the IC50 (Human betaherpesvirus 5)?
Answer: 0.3 µg/mL (≈ 1.18 µM)

Question: What does the source list for CC(C)(C)Oc1ccccc1CNC(=O)c1ccc2cnccc2n1?
Answer: CC50 (Hs68 [1]): 4.4 µg/mL (≈ 13.1 µM); IC50 (Human betaherpesvirus 5): 0.04 µg/mL (≈ 0.119 µM)

Question: Which CC50 (Hs68 [1]) does the source give for COc1ccccc1CNC(=O)c1cc(C)c2cnccc2n1 here?
Answer: 8 µg/mL (≈ 26 µM)

Question: And the IC50 (Human betaherpesvirus 5)?
Answer: 11 µg/mL (≈ 35.8 µM)

Question: Which CC50 (Hs68 [2]) does the source give for COc1cccc(CNC(=O)c2ccc3cnccc3n2)c1 here?
Answer: 100 µg/mL (≈ 341 µM)

Question: And the IC50 (Human betaherpesvirus 5)?
Answer: 2.1 µg/mL (≈ 7.16 µM)

Question: For Cc1cncc2ccc(C(=O)NCc3ccccc3OC(C)C)nc12, which CC50 (Hs68 [1]) is on record?
Answer: 3 µg/mL (≈ 8.94 µM)

Question: And the IC50 (Human betaherpesvirus 5)?
Answer: 0.0004 µg/mL (≈ 0.00119 µM)

Question: Which CC50 (Hs68 [2]) does the source give for COc1ccc(CNC(=O)c2ccc3cnccc3n2)cc1 here?
Answer: 50 µg/mL (≈ 170 µM)

Question: And the IC50 (Human betaherpesvirus 5)?
Answer: > 50 µg/mL

Question: Which CC50 (Hs68 [1]) does the source give for CC[C@H](C)Oc1ccccc1CNC(=O)c1ccc2cnccc2n1 here?
Answer: 3.1 µg/mL (≈ 9.24 µM)

Question: What about the IC50 (Human betaherpesvirus 5) of the same compound?
Answer: 0.03 µg/mL (≈ 0.0894 µM)

Question: What does the source list for O=C(NCc1ccccc1Br)c1ccc2cnccc2n1?
Answer: CC50 (Hs68 [1]): 100 µg/mL (≈ 292 µM); IC50 (Human betaherpesvirus 5): 0.7 µg/mL (≈ 2.05 µM)

Question: How did the CC50 (Hs68 [1]) turn out when CC(C)Oc1ccccc1CNC(=O)c1ccc2cncc(Cl)c2n1 was run?
Answer: 6 µg/mL (≈ 16.9 µM)

Question: And the IC50 (Human betaherpesvirus 5)?
Answer: 0.03 µg/mL (≈ 0.0843 µM)

Question: For O=C(Nc1ccccc1)c1ccc2cnccc2n1, which CC50 (Hs68 [2]) is on record?
Answer: 50 µg/mL (≈ 201 µM)

Question: What about the IC50 (Human betaherpesvirus 5) of the same compound?
Answer: 50 µg/mL (≈ 201 µM)

Question: How did the CC50 (Hs68 [1]) turn out when CC[C@@H](C)Oc1ccccc1CNC(=O)c1ccc2cnccc2n1 was run?
Answer: 0.1 µg/mL (≈ 0.298 µM)

Question: What about the IC50 (Human betaherpesvirus 5) of the same compound?
Answer: 0.003 µg/mL (≈ 0.00894 µM)

Question: Which results are given for O=C(NCc1cccc(Br)c1)c1ccc2cnccc2n1?
Answer: CC50 (Hs68 [1]): 50 µg/mL (≈ 146 µM); IC50 (Human betaherpesvirus 5): 2.2 µg/mL (≈ 6.43 µM)

Question: What does the source list for COc1ccccc1CCNC(=O)c1ccc2cnccc2n1?
Answer: CC50 (Hs68 [2]): 17 µg/mL (≈ 55.3 µM); IC50 (Human betaherpesvirus 5): 6 µg/mL (≈ 19.5 µM)
